Measurements from ChEMBL document CHEMBL1933027, “Time-dependent botulinum neurotoxin serotype A metalloprotease inhibitors” (Bioorg Med Chem, 2011).
Activity calls are given as the source filed them. No cut-off for these calls is given here. Peptide text beside a SMILES is read from it. * marks the point of attachment. X1 = O=C(C(S)Cc1ccccc1)*

What was measured:
[1] = target: T1, Botulinum neurotoxin type A (Clostridium botulinum, UniProt P0DPI0); assay: Inhibition of Clostridium botulinum BoNT/A light chain-mediated SNAP-25 substrate cleavage after 40 mins by FRET assay
How it was run: (§1)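 Recombinant BoNT/A LC at 2 nM was incubated with 20 μM SNAP-25 peptide (AA 187–203, DnpK/daciaC-labelled) for 40 min at 37 °C. Cleaved-substrate fluorescence was read at 485 nm with excitation at 398 nm. IC50 is the compound concentration giving 50% inhibition, averaged over two experiments.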

[2] = target: T1, Botulinum neurotoxin type A; assay: Inhibition of Clostridium botulinum botulinum neurotoxin type A light chain; how it was run: as §1
Lethal factor = target: T2, Lethal factor (Bacillus anthracis, UniProt P15917); assay: Inhibition of Bacillus anthracis lethal factor using MCA-KKVYPYPME[dnp]Kamide peptide substrate after 30 mins by FRET assay
T2 sequence (P15917 whole entry): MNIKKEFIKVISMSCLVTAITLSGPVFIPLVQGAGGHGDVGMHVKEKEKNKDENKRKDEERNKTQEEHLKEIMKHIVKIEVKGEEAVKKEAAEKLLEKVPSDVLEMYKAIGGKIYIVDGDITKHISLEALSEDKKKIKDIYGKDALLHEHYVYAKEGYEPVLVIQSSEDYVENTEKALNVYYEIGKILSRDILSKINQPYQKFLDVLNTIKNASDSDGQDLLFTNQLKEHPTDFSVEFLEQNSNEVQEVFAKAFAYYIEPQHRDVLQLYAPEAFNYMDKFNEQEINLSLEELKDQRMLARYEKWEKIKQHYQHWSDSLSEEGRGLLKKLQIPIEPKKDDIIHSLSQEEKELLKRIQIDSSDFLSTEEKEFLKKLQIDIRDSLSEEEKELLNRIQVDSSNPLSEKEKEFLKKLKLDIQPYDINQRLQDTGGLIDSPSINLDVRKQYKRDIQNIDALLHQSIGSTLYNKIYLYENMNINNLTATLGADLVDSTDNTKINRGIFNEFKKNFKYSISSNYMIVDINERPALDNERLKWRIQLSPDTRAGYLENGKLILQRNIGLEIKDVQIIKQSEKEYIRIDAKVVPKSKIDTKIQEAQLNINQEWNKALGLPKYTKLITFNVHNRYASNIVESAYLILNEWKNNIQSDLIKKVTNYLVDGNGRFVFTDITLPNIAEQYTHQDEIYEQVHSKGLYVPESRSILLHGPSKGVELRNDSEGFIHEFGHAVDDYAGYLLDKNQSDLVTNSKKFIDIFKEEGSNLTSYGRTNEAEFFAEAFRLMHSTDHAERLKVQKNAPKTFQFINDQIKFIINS

[3] = target: T1, Botulinum neurotoxin type A; assay: Inhibition of Clostridium botulinum BoNT/A light chain after 40 mins by HPLC assay
How it was run: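 Incubation was at 37 °C for 40 min with 6 nM BoNT/A LC and 60 μM 17-mer SNAPtide substrate. Samples were separated by reverse-phase C18 HPLC, effluent was monitored at 365 nm, and peaks were quantified by integration.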

[4] = target: T3, Botulinum neurotoxin type B (Clostridium botulinum, UniProt P10844); assay: Inhibition of Clostridium botulinum BoNT/B light chain after 40 mins by FRET-based assay
T3 sequence (P10844 whole entry): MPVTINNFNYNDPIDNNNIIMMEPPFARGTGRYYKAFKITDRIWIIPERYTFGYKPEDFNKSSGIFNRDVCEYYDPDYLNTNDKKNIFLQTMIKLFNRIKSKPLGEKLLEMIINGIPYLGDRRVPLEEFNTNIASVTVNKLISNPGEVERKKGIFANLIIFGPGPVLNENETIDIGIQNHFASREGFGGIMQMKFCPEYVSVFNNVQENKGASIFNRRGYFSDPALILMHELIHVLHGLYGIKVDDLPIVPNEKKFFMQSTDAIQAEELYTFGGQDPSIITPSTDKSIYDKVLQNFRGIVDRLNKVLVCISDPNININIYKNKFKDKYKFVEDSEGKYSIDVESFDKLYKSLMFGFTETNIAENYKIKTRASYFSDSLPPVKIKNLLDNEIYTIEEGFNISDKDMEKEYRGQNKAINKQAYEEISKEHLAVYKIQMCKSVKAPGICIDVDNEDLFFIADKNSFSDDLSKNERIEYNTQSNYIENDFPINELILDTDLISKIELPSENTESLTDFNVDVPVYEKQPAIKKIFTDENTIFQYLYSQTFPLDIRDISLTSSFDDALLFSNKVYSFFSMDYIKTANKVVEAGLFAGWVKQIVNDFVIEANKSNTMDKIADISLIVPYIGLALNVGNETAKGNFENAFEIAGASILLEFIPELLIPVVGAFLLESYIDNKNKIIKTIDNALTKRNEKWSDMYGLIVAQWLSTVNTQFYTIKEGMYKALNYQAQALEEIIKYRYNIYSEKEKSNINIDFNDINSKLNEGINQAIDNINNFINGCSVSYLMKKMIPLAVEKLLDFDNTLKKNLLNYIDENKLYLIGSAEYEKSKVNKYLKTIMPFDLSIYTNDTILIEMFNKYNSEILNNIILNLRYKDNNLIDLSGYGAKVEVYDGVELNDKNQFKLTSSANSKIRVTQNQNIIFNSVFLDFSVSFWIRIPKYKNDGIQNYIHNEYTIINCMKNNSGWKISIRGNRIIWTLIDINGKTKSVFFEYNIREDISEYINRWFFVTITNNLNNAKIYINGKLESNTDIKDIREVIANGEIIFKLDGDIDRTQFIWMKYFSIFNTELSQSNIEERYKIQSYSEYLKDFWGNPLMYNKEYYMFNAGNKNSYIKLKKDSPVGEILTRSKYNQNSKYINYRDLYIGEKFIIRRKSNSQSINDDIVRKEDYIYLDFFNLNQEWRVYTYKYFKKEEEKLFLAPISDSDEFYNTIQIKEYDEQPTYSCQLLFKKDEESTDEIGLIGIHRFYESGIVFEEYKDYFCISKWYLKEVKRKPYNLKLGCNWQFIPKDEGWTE

Interstitial collagenase = target: T4, Interstitial collagenase (Homo sapiens, UniProt P03956); assay: Inhibition of human MMP1
T4 sequence (P03956 whole entry): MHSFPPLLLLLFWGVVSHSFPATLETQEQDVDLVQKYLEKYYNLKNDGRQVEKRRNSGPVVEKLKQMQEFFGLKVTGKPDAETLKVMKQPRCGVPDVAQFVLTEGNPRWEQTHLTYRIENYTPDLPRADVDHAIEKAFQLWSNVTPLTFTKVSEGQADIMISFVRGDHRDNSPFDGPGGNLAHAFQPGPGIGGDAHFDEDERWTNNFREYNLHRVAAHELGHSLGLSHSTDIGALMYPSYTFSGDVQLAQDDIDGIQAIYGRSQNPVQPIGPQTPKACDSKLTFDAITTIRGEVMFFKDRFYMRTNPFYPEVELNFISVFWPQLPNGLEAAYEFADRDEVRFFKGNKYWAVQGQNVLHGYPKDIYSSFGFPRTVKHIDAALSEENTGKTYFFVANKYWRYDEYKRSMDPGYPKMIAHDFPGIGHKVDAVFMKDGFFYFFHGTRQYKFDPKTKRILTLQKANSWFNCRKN

[5] = target: 72 kDa type IV collagenase (Homo sapiens, UniProt P08253); assay: Inhibition of human MMP2
[6] = target: Matrix metalloproteinase-9 (Homo sapiens, UniProt P14780); assay: Inhibition of human MMP9
[7] = target: Botulinum neurotoxin type A (Clostridium botulinum) (UniProt P0DPI0); assay: Inhibition of clostridium botulinum BoNT/A-mediated SNAP-25 substrate cleavage in chicken neurons at 30 uM preincubated for 15 mins before substrate addition
[8] = target: Botulinum neurotoxin type A (Clostridium botulinum) (UniProt P0DPI0); assay: Inhibition of Clostridium botulinum BoNT/A light chain-mediated SNAP-25 substrate cleavage preincubated for 15 mins in presence of zinc ion before substrate addition by FRET assay
How it was run: (§2)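 The potential inactivator (2.5 or 5 mM) was preincubated with compound in the assay mixture for 15 min at 37 °C. 17-mer SNAP-25 substrate and BoNT/A LC were then added, and activity was read in the FRET assay (37 °C, 40 min, ex 398/em 485 nm).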

[9] = target: Botulinum neurotoxin type A (Clostridium botulinum) (UniProt P0DPI0); assay: Inhibition of Clostridium botulinum BoNT/A light chain-mediated SNAP-25 substrate cleavage preincubated for 15 mins in presence of glutathione before substrate addition by FRET assay; how it was run: as §2
[10] = target: Botulinum neurotoxin type A (Clostridium botulinum) (UniProt P0DPI0); assay: Inhibition of Clostridium botulinum BoNT/A light chain-mediated SNAP-25 substrate cleavage preincubated for 15 mins in presence of cysteine before substrate addition by FRET assay; how it was run: as §2
[11] = target: Botulinum neurotoxin type A (Clostridium botulinum) (UniProt P0DPI0); assay: Ratio of Kinact to Ki for clostridium botulinum BoNT/A light chain
How it was run: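 BoNT/A LC was incubated with selected inhibitor concentrations for various times. Remaining activity was then measured by the FRET assay, and kobs/[I] was derived from the plotted data using a published method.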

[12] = target: Botulinum neurotoxin type A (Clostridium botulinum) (UniProt P0DPI0); assay: Inhibition of clostridium botulinum BoNT/A light chain assessed as residual activity using SNAP-25 as substrate at 50 uM after 90 mins measured after dialysis by FRET-based assay relative to 6-(4,5-dihydro-1H-imidazol-2-yl)-2-(4-(4-(4,5-dihydro-1H-imidazol-2-yl)phenoxy)phenyl)-1H-indole
How it was run: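 BoNT/A LC was co-incubated with inhibitor or a DMSO-equivalent control at 37 °C for 90 min. Samples were then dialysed (3,500 MWCO) against 20 mM HEPES pH 7.4, 10% glycerol, 0.05% Tween-20 for 20–24 h at 2–8 °C. Remaining activity was measured by the standard FRET assay.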

[13] = target: T1, Botulinum neurotoxin type A; assay: Inhibition of Clostridium botulinum BoNT/A light chain-mediated SNAP-25 substrate cleavage preincubated for 90 mins by FRET assay
How it was run: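 Compound was preincubated with BoNT/A LC for 90 min before the 40-min FRET assay (20 μM SNAP-25 peptide, 2 nM enzyme, 37 °C, ex 398/em 485 nm). IC50 is the concentration giving 50% inhibition.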

[14] = target: Botulinum neurotoxin type A (Clostridium botulinum) (UniProt P0DPI0)
[15] = target: T5, Lethal factor (Bacillus anthracis) (UniProt P15917); assay: Inhibition of Bacillus anthracis lethal factor using MCA-KKVYPYPME[dnp]Kamide peptide substrate at 100 uM after 30 mins by FRET assay
T5 sequence (whole entry): T2 sequence (P15917 whole entry)

T1 sequence (P0DPI0 2-448 limits assumed): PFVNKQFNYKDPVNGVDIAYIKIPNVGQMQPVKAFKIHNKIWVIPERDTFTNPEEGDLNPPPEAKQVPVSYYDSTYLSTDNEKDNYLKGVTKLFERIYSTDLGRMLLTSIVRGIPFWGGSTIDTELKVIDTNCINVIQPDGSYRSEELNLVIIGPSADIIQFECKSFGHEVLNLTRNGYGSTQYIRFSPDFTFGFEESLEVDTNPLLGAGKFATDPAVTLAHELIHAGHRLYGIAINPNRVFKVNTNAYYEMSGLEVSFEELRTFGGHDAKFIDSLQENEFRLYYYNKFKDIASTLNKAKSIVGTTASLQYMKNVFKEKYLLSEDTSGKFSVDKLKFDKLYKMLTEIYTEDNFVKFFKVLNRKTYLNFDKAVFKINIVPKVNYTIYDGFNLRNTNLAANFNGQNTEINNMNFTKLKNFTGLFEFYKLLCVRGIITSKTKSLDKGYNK
Sequence of Botulinum neurotoxin type A (Clostridium botulinum) (P0DPI0 2-448 limits assumed): as above
Sequence of Matrix metalloproteinase-9 (P14780 whole entry): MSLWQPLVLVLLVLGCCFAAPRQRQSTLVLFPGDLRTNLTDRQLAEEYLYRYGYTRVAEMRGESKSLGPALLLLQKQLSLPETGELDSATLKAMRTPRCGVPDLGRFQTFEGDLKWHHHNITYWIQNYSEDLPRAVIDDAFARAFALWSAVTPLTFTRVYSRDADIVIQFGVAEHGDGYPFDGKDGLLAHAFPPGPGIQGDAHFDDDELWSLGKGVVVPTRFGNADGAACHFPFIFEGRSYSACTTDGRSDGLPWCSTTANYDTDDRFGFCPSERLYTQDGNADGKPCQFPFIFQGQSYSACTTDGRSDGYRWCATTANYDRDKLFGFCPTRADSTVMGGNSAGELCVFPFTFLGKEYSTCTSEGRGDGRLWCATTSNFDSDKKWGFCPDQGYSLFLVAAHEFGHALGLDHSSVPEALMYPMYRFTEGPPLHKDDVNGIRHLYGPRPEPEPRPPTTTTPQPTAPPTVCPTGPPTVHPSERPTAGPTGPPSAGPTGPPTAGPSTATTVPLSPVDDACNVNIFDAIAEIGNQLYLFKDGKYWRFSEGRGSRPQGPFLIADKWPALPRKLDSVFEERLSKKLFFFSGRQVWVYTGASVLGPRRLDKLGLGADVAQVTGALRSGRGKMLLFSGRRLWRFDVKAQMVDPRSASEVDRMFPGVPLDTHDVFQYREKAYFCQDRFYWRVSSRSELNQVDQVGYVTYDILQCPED
Sequence of 72 kDa type IV collagenase (P08253 whole entry): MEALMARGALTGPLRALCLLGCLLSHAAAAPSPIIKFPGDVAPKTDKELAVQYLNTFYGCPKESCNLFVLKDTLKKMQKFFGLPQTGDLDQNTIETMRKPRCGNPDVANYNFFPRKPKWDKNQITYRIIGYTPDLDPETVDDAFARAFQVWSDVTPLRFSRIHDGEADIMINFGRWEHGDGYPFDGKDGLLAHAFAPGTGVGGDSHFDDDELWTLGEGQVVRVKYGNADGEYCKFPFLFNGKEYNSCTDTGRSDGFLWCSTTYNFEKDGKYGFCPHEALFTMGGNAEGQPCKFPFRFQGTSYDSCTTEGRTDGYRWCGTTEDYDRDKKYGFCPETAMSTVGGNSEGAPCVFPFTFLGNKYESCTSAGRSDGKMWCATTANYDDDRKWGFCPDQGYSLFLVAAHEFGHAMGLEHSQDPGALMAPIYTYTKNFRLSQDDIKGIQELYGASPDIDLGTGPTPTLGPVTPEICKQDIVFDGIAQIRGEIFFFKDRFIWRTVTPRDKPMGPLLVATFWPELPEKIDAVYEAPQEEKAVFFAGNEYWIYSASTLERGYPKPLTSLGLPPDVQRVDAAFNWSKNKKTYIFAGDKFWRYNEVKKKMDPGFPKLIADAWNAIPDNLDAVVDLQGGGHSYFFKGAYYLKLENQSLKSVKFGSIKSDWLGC

Structure (SMILES)	IC50 [1] [µM]	IC50 (Lethal factor) [µM]	further results
Cn1c(/C(C#N)=C/c2ccc(-c3cccs3)s2)[n+](C)c2ccccc21	> 100		
CSCC[C@H](NC(=O)[C@H](CCCCN)NC(=O)[C@@H](NC(=O)[C@H](C)NC(=O)[C@H](CCCNC(=N)N)NC(=O)C(S)Cc1ccccc1)[C@@H](C)O)C(=O)N[C@@H](CC(C)C)C(=O)O (stereo partly specified) (X1-RATKML-OH)			Ki [2]: 0.33 µM
COc1ccc(/C=C(\C#N)c2nc3ccccc3[nH]2)cc1F	> 100	> 100	
N#C/C(=C\c1ccc(-c2cccs2)s1)c1nc2ccccc2o1	> 100		
COc1cc(/C=C(\C#N)c2nc3ccccc3[nH]2)cc(Cl)c1O	59	> 100	
N#C/C(=C\c1c[nH]c2c1ccc1ccccc12)c1nc2ccccc2[nH]1	> 100	> 100	
N#C/C(=C\c1c(Cl)ncnc1Cl)c1nc2ccccc2[nH]1		> 100	
N#C/C(=C\c1cccs1)c1nc2ccccc2[nH]1	> 100	> 100	
Cc1c(/C=C(\C#N)c2nc3ccccc3[nH]2)sc2ccccc12	> 100	> 100	
Cc1ccc(/C=C(\C#N)c2nc3ccccc3[nH]2)s1	> 100	> 100	
N#C/C(=C\c1ccc(-c2cccs2)s1)c1ccc2ccccc2n1	> 100	> 100	
N#C/C(=C\c1ccc(-c2cccs2)s1)c1cc2ccccc2[nH]1	> 100	> 100	
N#C/C(=C\c1ccc(-c2ccccc2)cc1)c1nc2ccccc2[nH]1	86	> 100	
N#C/C(=C\c1ccc(-c2cccs2)s1)c1nc2ccccc2s1	> 100	> 100	
N#C/C(=C\c1ccc(-c2ccco2)s1)c1nc2ccccc2[nH]1	59	> 100	
COc1ccc(/C=C(\C#N)c2nc3ccccc3[nH]2)cc1OC	> 100	> 100	
COc1ccc(/C=C(\C#N)c2nc3ccccc3[nH]2)cc1I	7.2	74	IC50 [3]: 10 µM; IC50 [4]: > 100 µM; IC50 (Interstitial collagenase): > 100 µM; IC50 [5]: > 100 µM; IC50 [6]: > 100 µM; inhibition [7]: < 10%; inhibition [8]: Active; inhibition [9]: inactive; inhibition [10]: inactive; Ratio [11]: 979 M⁻¹ s⁻¹; Ratio [12]: 0.99
N#C/C(=C\c1c[nH]c2cccc([N+](=O)[O-])c12)c1nc2ccccc2[nH]1	> 100	> 100	
N#C/C(=C\c1ccc(-c2cccs2)s1)c1nc2ccccc2[nH]1	26	> 100	IC50 [3]: 29 µM; IC50 [4]: > 100 µM; IC50 (Interstitial collagenase): > 100 µM; IC50 [5]: > 100 µM; IC50 [6]: > 100 µM; inhibition [7]: 58%; inhibition [8]: Active; inhibition [9]: Active; inhibition [10]: Active; Ratio [11]: 326 M⁻¹ s⁻¹; IC50 [13]: 17 µM; Ratio [12]: 1.13; TDI [14]: Active
Cc1cc(/C=C(\C#N)c2nc3ccccc3[nH]2)sc1C	> 100	> 100	
N#C/C(=C\c1cc(-c2ccccc2)cnc1Cl)c1nc2ccccc2[nH]1	> 100	> 100	
N=C(N)c1ccc(Oc2ccc(-c3cc4ccc(C(=N)N)cc4[nH]3)cc2)cc1			inhibition [7]: 42%
N#C/C(=C\c1ccc(-c2cccs2)o1)c1nc2ccccc2[nH]1	> 100	> 100	
COc1ccc(/C=C(\C#N)c2nc3ccccc3[nH]2)cc1Br	> 100	> 100	
COc1ccc(/C=C(\C#N)c2nc3ccccc3[nH]2)cc1Cl	> 100	> 100	
N#C/C(=C\c1c[nH]c2ccc(Br)cc12)c1nc2ccccc2[nH]1	> 100		inhibition [15]: 60%
